The values below come from ChEMBL document CHEMBL5576157, “"Seasoning" antimalarial drugs' action: chloroquine bile salts as novel triple-stage antiplasmodial hits” (RSC Med Chem, 2024).

The term inhibition denotes the change of the read-out against control, counted positive when it falls. Usually IC50 stands for the concentration that gives 50% inhibition.

The source made the active and inactive calls. The calls are words filed in the database; no cut-off is given here.

A short description of data set [1]: Stability of compound assessed as degradation temperature at 25 to 500 degreeC under N2 gas by thermogravimetric analysis. The data set is classed as physicochemical. The essentials:
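Thermogravimetric analysis heated samples from 25 to 500 °C at 5 °C/min under N2 flowing at 50 mL·min⁻¹.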

The subject of data set [2] is Plasmodium falciparum. Description: Antimalarial activity against stage III gametocytes of Plasmodium falciparum 3D7 expressing GFP infected erythrocytes assessed inhibition of gametocyte level at 10 uM after 72 hrs followed by compound washout and measured after 24 hrs by Giemsa-staining based microscopic analysis relative to control. The data set is classed as functional. As to conditions: 3D7, Erythrocyte. The essentials:
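P. falciparum 3D7HT-GFP was sorbitol-synchronized, and schizonts were Percoll-purified and cultured at 3% hematocrit until stage III gametocytes appeared. Microcultures of 1 mL (1-2% gametocytemia, 2.5% hematocrit) got 10 µM compound or DMSO (<0.3%) for 72 h, then compound-free medium for 24 h. Stage IV/V gametocytes were counted per 3000 RBC on Giemsa smears, in duplicate by two microscopists. Inhibition = 100 − (treated/drug-free control ×100).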

Data set [3] has as its system Erythrocyte. Description: Hemolytic activity in RBC (unknown origin) assessed as hemolysis at 10 uM incubated for 1 hr by microplate reader assay. As to conditions: human. The data set is classed as toxicity, cell-based. The essentials:
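Human blood had plasma removed by spinning. RBC were washed three times in 0.01 M PBS pH 7.4 and set to 6% hematocrit. They were mixed with an equal volume of compound at 20 µM in PBS with 1.3% DMSO and kept 1 h at 37 °C, then spun. Supernatant A450 was read. Hemolysis % was scaled between PBS/0.65% DMSO (negative) and 1% Triton X-100 (positive).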

Data set [4] relates to Plasmodium falciparum. Description: Antimalarial activity against blood stage chloroquine-sensitive Plasmodium falciparum 3D7 expressing GFP infected in erythrocytes assessed as reduction in parasitemia incubated for 72 hrs by flow cytometry analysis. The data set is classed as functional, organism-based. To be noted: 3D7, Erythrocyte. The essentials: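 Growth was read by flow cytometry on the GFP channel (488 nm excitation), counting 20,000–40,000 RBC per well. IC50 values were fitted from the curves and reported as the mean of at least three experiments, each in duplicate.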
Background: Flow cytometry measures light scatter and fluorescence of single cells or particles in a stream.

In data set [5] the test system is Plasmodium falciparum. Description: Antimalarial activity against blood stage chloroquine-sensitive Plasmodium falciparum 3D7 expressing GFP infected in erythrocytes assessed as inhibition of parasite growth at 10 uM incubated for 72 hrs by flow cytometry analysis relative to control. Format: functional. To be noted: 3D7, Erythrocyte. The essentials: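 Unsynchronized P. falciparum 3D7-GFP culture (0,6% hematocrit, 0,5% parasitaemia) was exposed to 10 µM compound for 72 h at 37 °C and 5% CO2. Growth was read by flow cytometry of GFP (Fl-1, 488 nm excitation), counting 20,000–40,000 erythrocytes per well.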

The test system of data set [6] is Huh-7. Description: Cytotoxicity against human Huh-7 cells assessed as reduction in cell viability at 10 uM by AlamarBlue assay. As to conditions: huh-7, 10 µM. Format: toxicity, cell-based. The essentials:
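Huh-7 hepatoma cells were cultured in RPMI with 10% FCS, non-essential amino acids, glutamine, penicillin/streptomycin and 10 mM HEPES pH 7, at 37 °C and 5% CO2, within the liver-stage infection setup. Viability was read by AlamarBlue following the manufacturer's protocol.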

The test system of data set [7] is Plasmodium berghei. Description: Antimalarial activity against Plasmodium berghei sporozoites expressing firefly luciferase infected in human Huh-7 cells assessed reduction in parasite growth at 10 uM preincubated for 1 hr followed by infection and measured after 48 hrs by luminescence analysis. Format: functional, organism-based. To be noted: time 49.0 hrs. The essentials: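 Huh-7 hepatoma cells were grown in RPMI with 10% FCS, non-essential amino acids, glutamine, penicillin/streptomycin and 10 mM HEPES pH 7, at 37 °C and 5% CO2. Cells were seeded at 1.2×10⁴/well the day before. Compound medium was added ~1 h before infection with firefly luciferase P. berghei sporozoites freshly dissected from mosquito salivary glands, then spun at 1700 g for 5 min. Parasite load was read at 48 h by lysate luminescence after luciferin addition.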

The test system of data set [8] is Plasmodium falciparum. Description: Antimalarial activity against blood stage chloroquine-resistant Plasmodium falciparum Dd2 infected in erythrocytes assessed as reduction in parasitemia incubated for 72 hrs by flow cytometry analysis. The data set is classed as functional, organism-based. As to conditions: Dd2, Erythrocyte.

As for `C[C@H](CCC(=O)O)[C@H]1CC[C@H]2[C@@H]3[C@H](O)C[C@@H]4C[C@H](O)CC[C@]4(C)[C@H]3C[C@H](O)[C@]12C` [CHOLIC ACID], the T in data set [1] came out at 360 °C. Besides, the inhibition at 10 µM in data set [2] amounted to 39%. Further, the Activity result in data set [3] is given as “Non-Toxic”.

As for `COc1cc(NC(C)CCCN)c2ncccc2c1.C[C@H](CCC(=O)O)[C@H]1CC[C@H]2[C@@H]3[C@H](O)C[C@@H]4C[C@H](O)CC[C@]4(C)[C@H]3C[C@H](O)[C@]12C`, in data set [1], the T is 359 °C. In addition, in data set [4], the IC50 came to 589 nM. Also, the inhibition at 10 µM in data set [2] came to 91%; in data set [5], 82%. In addition, the Activity result in data set [3] and in data set [6] was “Non-Toxic” each time.

Take `CCN(CC)CCCC(C)Nc1ccnc2cc(Cl)ccc12.C[C@H](CCC(=O)O)[C@H]1CC[C@H]2[C@@H]3[C@H](O)C[C@@H]4C[C@H](O)CC[C@]4(C)[C@H]3C[C@H](O)[C@]12C`: the T in data set [1] turned out to be 253 °C. Further, the figures for the inhibition at 10 µM in data set [2] and in data set [5] were 88% and 97%, respectively. Moreover, the Activity entry in data set [3] and in data set [6] was “Non-Toxic” each time.

As to `COc1cc(NC(C)CCCN)c2ncccc2c1.C[C@H](CCC(=O)O)[C@H]1CC[C@H]2[C@@H]3CC[C@@H]4C[C@H](O)CC[C@]4(C)[C@H]3CC[C@]12C` [listing 1 of 2 here], the result in data set [7] was Active.

Turning to `CCN(CC)CCCC(C)Nc1ccnc2cc(Cl)ccc12.C[C@H](CCC(=O)NCC(=O)O)[C@H]1CC[C@H]2[C@@H]3[C@H](O)C[C@@H]4C[C@H](O)CC[C@]4(C)[C@H]3C[C@H](O)[C@]12C`, the T in data set [1] was 361 °C. For the same compound, the inhibition at 10 µM in data set [2] came to 86%; in data set [5], 97%. In addition, the Activity result in data set [3] and in data set [6] was “Non-Toxic” in each case.

Consider `C[C@H](CCC(=O)NCCCCNc1ccnc2cc(Cl)ccc12)[C@H]1CC[C@H]2[C@@H]3[C@H](O)C[C@@H]4C[C@H](O)CC[C@]4(C)[C@H]3C[C@H](O)[C@]12C`, for which the T in data set [1] is 250 °C. Besides, the IC50 in data set [4] came to 108 nM; in data set [8], 562 nM. The inhibition at 10 µM in data set [2] was determined as 91%. Besides, the Activity result in data set [3] and in data set [6] was “Non-Toxic” throughout. In data set [7], the result was Active.

As to `CCN(CC)CCCC(C)Nc1ccnc2cc(Cl)ccc12.C[C@H](CCC(=O)O)[C@H]1CC[C@H]2[C@@H]3CC[C@@H]4C[C@H](O)CC[C@]4(C)[C@H]3CC[C@]12C` [listing 1 of 2 here], the T in data set [1] turned out to be 367 °C. In addition, the inhibition at 10 µM was 90% in data set [2] and 97% in data set [5]. Also, the Activity result in data set [3] and in data set [6] was “Non-Toxic” each time.

As for `COc1cc(NC(C)CCCN)c2ncccc2c1.C[C@H](CCC(=O)O)[C@H]1CC[C@H]2[C@@H]3CC[C@@H]4C[C@H](O)CC[C@]4(C)[C@H]3C[C@H](O)[C@]12C`, the T in data set [1] is 348 °C. Moreover, in data set [4], the IC50 amounted to 600 nM. For the same compound, the figures for the inhibition at 10 µM in data set [2] and in data set [5] were 86% and 82%, respectively. In addition, the Activity result in data set [3] and in data set [6] was “Non-Toxic” each time.

As for `COc1cc(NC(C)CCCN)c2ncccc2c1.O=P(O)(O)O.O=P(O)(O)O` (centres undefined) [PRIMAQUINE PHOSPHATE], the half-maximal inhibitory concentration (IC50) in data set [4] was 415 nM; in data set [8] it was 464 nM. Moreover, the figures for the inhibition at 10 µM in data set [2] and in data set [5] were 93% and 83%, respectively. For the same compound, in data set [3], the Activity entry is “Non-Toxic”.

Take `COc1cc(NC(C)CCCN)c2ncccc2c1.C[C@H](CCC(=O)NCC(=O)O)[C@H]1CC[C@H]2[C@@H]3[C@H](O)C[C@@H]4C[C@H](O)CC[C@]4(C)[C@H]3C[C@H](O)[C@]12C`: the T in data set [1] was found to be 255 °C. The IC50 in data set [4] was found to be 384 nM. Moreover, the figures for the inhibition at 10 µM in data set [2] and in data set [5] were 81% and 82%, respectively. For the same compound, the Activity entry in data set [3] and in data set [6] was “Non-Toxic” throughout.

For the compound `C[C@H](CCC(=O)O)[C@H]1CC[C@H]2[C@@H]3CC[C@@H]4C[C@H](O)CC[C@]4(C)[C@H]3CC[C@]12C` [LITHOCHOLIC ACID], the T in data set [1] was found to be 355 °C. This compound returned an inhibition at 10 µM in data set [2] of 65%. In addition, the Activity result in data set [3] was “Non-Toxic”.

As for `CCN(CC)CCCC(C)Nc1ccnc2cc(Cl)ccc12.C[C@H](CCC(=O)O)[C@H]1CC[C@H]2[C@@H]3CC[C@@H]4C[C@H](O)CC[C@]4(C)[C@H]3C[C@H](O)[C@]12C`, in data set [1], the T was determined as 242 °C. The inhibition at 10 µM in data set [2] amounted to 86%; in data set [5], 97%. The Activity entry in data set [3] and in data set [6] was “Non-Toxic” each time.

Turning to `COc1cc(NC(C)CCCN)c2ncccc2c1.C[C@H](CCC(=O)O)[C@H]1CC[C@H]2[C@@H]3CC[C@@H]4C[C@H](O)CC[C@]4(C)[C@H]3CC[C@]12C` [listing 2 of 2 here], the T in data set [1] turned out to be 253 °C. In data set [4], the 50% inhibitory concentration (IC50) turned out to be 424 nM. For the same compound, the inhibition at 10 µM in data set [2] worked out at 83%; in data set [5], 82%. The Activity entry in data set [3] and in data set [6] was “Non-Toxic” throughout.

As to `COc1cc(NC(C)CCCN)c2ncccc2c1.C[C@H](CCC(=O)O)[C@H]1CC[C@H]2[C@@H]3[C@H](O)C[C@@H]4C[C@H](O)CC[C@]4(C)[C@H]3CC[C@]12C`, the T in data set [1] was 366 °C. The IC50 in data set [4] came to 380 nM. For the same compound, the inhibition at 10 µM in data set [2] came to 80%; in data set [5], 82%. For the same compound, the Activity result in data set [3] and in data set [6] was “Non-Toxic” each time.

As to `C[C@H](CCC(=O)O)[C@H]1CC[C@H]2[C@@H]3CC[C@@H]4C[C@H](O)CC[C@]4(C)[C@H]3C[C@H](O)[C@]12C` [DEOXYCHOLIC ACID], the T in data set [1] worked out at 357 °C. Besides, the inhibition at 10 µM in data set [2] amounted to 42%. In addition, in data set [3], the Activity entry is listed as “Non-Toxic”.

As to `CCN(CC)CCCC(C)Nc1ccnc2cc(Cl)ccc12.O=P(O)(O)O.O=P(O)(O)O` (centres undefined) [CHLOROQUINE PHOSPHATE], the inhibition at 10 µM turned out to be 72% in data set [2] and 98% in data set [5]. Besides, in data set [3], the Activity entry is “Non-Toxic”.

Take `CCN(CC)CCCC(C)Nc1ccnc2cc(Cl)ccc12.C[C@H](CCC(=O)O)[C@H]1CC[C@H]2[C@@H]3[C@H](O)C[C@@H]4C[C@H](O)CC[C@]4(C)[C@H]3CC[C@]12C`: in data set [1], the T was determined as 255 °C. The inhibition at 10 µM in data set [2] came out at 87%; in data set [5], 97%. For the same compound, the Activity entry in data set [3] and in data set [6] was “Non-Toxic” throughout.

`CCN(CC)CCCC(C)Nc1ccnc2cc(Cl)ccc12.C[C@H](CCC(=O)O)[C@H]1CC[C@H]2[C@@H]3CC[C@@H]4C[C@H](O)CC[C@]4(C)[C@H]3CC[C@]12C` [listing 2 of 2 here]: in data set [7], the result was Active.

Consider `C[C@H](CCC(=O)NCC(=O)O)[C@H]1CC[C@H]2[C@@H]3[C@H](O)C[C@@H]4C[C@H](O)CC[C@]4(C)[C@H]3C[C@H](O)[C@]12C` [GLYCOCHOLIC ACID], for which the T in data set [1] came to 328 °C. This compound showed an inhibition at 10 µM in data set [2] of 41%. The Activity entry in data set [3] is on record as “Non-Toxic”.
